35 molecules from PubChem BioAssay AID463141 (The Scripps Research Institute Molecular Screening Center, 2010) can be followed below.

About 350 (0.11%) of roughly 330,000 compounds were called active. The sample holds actives, similar compounds and a random draw of the others, so the mix is not that of the screen. Values without a mark were called inactive.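 How the source made its calls: active means activation above the mean of all tested compounds plus 3 SD (cut at about 21% in these data); inactive means the rest.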

Chain of Caspase-3 (Homo sapiens) (P42574 whole entry D9A/D28A/D175A): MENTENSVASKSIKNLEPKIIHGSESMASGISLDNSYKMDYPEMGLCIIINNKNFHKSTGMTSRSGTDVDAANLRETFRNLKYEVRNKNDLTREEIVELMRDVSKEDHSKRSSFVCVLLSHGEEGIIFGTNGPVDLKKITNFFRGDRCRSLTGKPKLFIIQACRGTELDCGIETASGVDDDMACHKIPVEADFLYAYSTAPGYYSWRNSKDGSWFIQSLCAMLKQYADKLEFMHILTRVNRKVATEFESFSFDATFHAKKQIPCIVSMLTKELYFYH

The experiment concerns the target Caspase-3 (Homo sapiens) (UniProt P42574). Nature of the experiment: procaspase-3 enzyme activation – biochemical, absorbance, PC-3 D3A mutant, single concentration, primary screen (AID 463141).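 Further: 0% = DMSO alone and 100% = DMSO wells spiked with extra 5 µM PC-3 D3A.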 The note with it: recombinant procaspase-3 D3A, Ac-DEVD-pNA absorbance 405 nm; at 8.5 µM; active compounds read high. In a few lines:
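Compound: 8.5 µM single point, 0.8% DMSO / Material: Autoprocessing-dead procaspase-3 D3A mutant enzyme / Timing: 1 h preincubation plus 2 h reaction at 25 °C / Medium: Zinc-free HEPES/NaCl buffer with 0.01% Triton X-100 at pH 7.4 / Technique: 405 nm absorbance of p-nitroaniline, reads at 0 and 120 min / Repeats: one well per compound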
`CN(C)CCNC(=O)C(C(=O)c1ccccc1)n1ccccc1=O` (stereo not given): the activation is 2.49%.

With `COc1ccc(CN2[C@@H](CC(=O)O)c3cc(F)ccc3S2(=O)=O)cc1`, the activation was 3.51%.

Consider `CN(CC(=O)NC1CCN(Cc2ccccc2)CC1)S(=O)(=O)c1ccc(Cl)s1`, for which the activation is 5.81%.

Regarding `COc1ccc(OC)c(Nc2nc3ccccc3n3cnnc23)c1`, the activation is -2.95%.

`COc1cc(CNCc2cccs2)cc(Br)c1OC`: the activation was 2.29%.

`CCCC(=O)Nc1nc2ccc(NC(=O)c3c(F)c(F)c(OC)c(F)c3F)cc2s1`: the activation was 8.06%.

On to `C=CCNC(=O)C1CC2c3ccccc3C1c1ccccc12` (stereo not given), for which the activation was 5.82%.

For `COC(=O)Cc1cc(=O)oc2c(C)c(O)ccc12`, the activation was 22.9% (active).

Turning to `CCCNc1ncnc2sc(C)c(C)c12`, the activation was -0.52%.

In the case of `Cc1ccc(C(=O)N2CCCC(c3ccccc3)=N2)cc1`, the activation is 3.86%.

In the case of `CC(=O)c1sc(N/N=C/c2ccc(C(C)C)cc2)nc1C`, the activation is -6.85%.

For `NC(=O)c1ccccc1N=Cc1ccc2ccccc2c1`, the activation was 9.74%.

Regarding `Cc1c(S(=O)(=O)N2CC(C)CC(C)C2)c(=O)n(C)c(=O)n1C` (stereo not given), the activation is -6.15%.

For the molecule `Cc1nn(C)cc1C(=O)NNC(=S)Nc1ccc(Cl)cc1`, the activation was -4.7%.

As to `Cc1ccc(NC(=O)Nc2cc(-c3ccccc3)nn2C)cc1Cl`, the activation was -13.2%.

Consider `COC(=O)c1cc(NC(=O)CN2CCC(C(N)=O)(N3CCCCC3)CC2)cc(C(=O)OC)c1`, for which the activation is 12.7%.

As to `COC(CCN(C)C)(c1ccccc1)c1ccccc1`, the activation is -2.83%.

Take `COC(=O)c1cnc(Nc2cc(C)ccc2OC)c2ccccc12`: the activation was 35.2% (active).

`Cc1ccc(-c2nnc(Nc3ccc(C(=O)N(C)C)cc3)c3ccccc23)cc1S(N)(=O)=O`: the activation is 6.07%.

Consider `O=C(CCCn1c(=O)c2sccc2n(CC(=O)NCC2CCCO2)c1=O)NCc1ccco1` (stereo not given), for which the activation is 3.97%.

`CCOc1ccc(S(=O)(=O)NCCSc2ccccc2)cc1`: the activation is -4.36%.

Take `COC(=O)Cc1cnc(NC(=O)CSc2nc(C(C)C)cc(=O)[nH]2)s1`: the activation is 5.45%.

As to `CCC(C)(C)NC(=O)C(c1ccccn1)N(C(=O)c1csnn1)c1ccccc1` (stereo not given), the activation is 2.32%.

For the molecule `CC(C)COP(=O)(c1ccc(N(C)C)cc1)C(Nc1ccccc1)c1cccnc1` (stereo not given), the activation is 5.66%.

Regarding `CCOC(=O)CCC(=O)OCC(=O)NC(C)C1CC2CCC1C2` (stereo not given), the activation was 2.01%.

For the molecule `O=C(Cn1nc(C(=O)O)c2ccccc2c1=O)Nc1ccc(F)cc1`, the activation was 2.68%.

Turning to `COc1ccc(CCNC(=O)COC(=O)C2CC2C)cc1` (stereo not given), the activation is 9.52%.

With `COc1ccc(CCNC(=O)COC(=O)c2cc(=O)c3ccccc3o2)cc1`, the activation was -1.38%.

Take `CCOC(=O)C1=CN(Cc2ccc(Br)cc2)S(=O)(=O)NC1C` (stereo not given): the activation is -3.39%.

Take `COc1ccc2sc(-c3ccc(N(C)C)cc3)c(C#CCO)c2c1`: the activation is 21.1%.

For the molecule `COc1cccc(-c2cc3nc4c(c(N5CCC6(CC5)OCCO6)n3n2)CCCC4)c1`, the activation is 5.55%.

Consider `CC(C)OC(=O)c1cc(NC(=O)C2C3CCC(O3)C2C(=O)O)cc(C(=O)OC(C)C)c1` (stereo not given), for which the activation is -5.36%.

In the case of `Cc1ccccc1CSCCNC(=O)c1ccc(N(C)S(=O)(=O)c2ccccc2)cc1`, the activation was -1.26%.

Regarding `O=S(=O)(O)Oc1c[nH]c2ccccc12`, the activation is 4.41%.

With `CCCCNc1nc2ccccc2nc1NS(=O)(=O)c1cccs1`, the activation is 10.7%.
